From ChEMBL document CHEMBL3351863, “Optimization of 2-phenyl-pyrimidine-4-carboxamides towards potent, orally bioavailable and selective P2Y(12) antagonists for inhibition of platelet aggregation” (Bioorg Med Chem Lett, 2014)

target: P2Y purinoceptor 12 (Homo sapiens, UniProt Q9H244); test: Displacement of [3H]-2-methyl-thio-adenosine 5'-diphosphate from human recombinant P2Y12 expressed in CHO cell membranes by scintillation counting method; conditions: not given
Summary of the method: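 CHO cells expressing recombinant P2Y₁₂ receptors, incubated with tritium-labeled 2-methyl-thio-adenosine 5'-diphosphate plus test compound; IC₅₀ from displacement curves, each point in triplicate; reference compound run with every compound set, and set re-analyzed if its IC₅₀ fell outside pre-set 95% confidence interval.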

P2Y purinoceptor 12, sequence (Q9H244 whole entry): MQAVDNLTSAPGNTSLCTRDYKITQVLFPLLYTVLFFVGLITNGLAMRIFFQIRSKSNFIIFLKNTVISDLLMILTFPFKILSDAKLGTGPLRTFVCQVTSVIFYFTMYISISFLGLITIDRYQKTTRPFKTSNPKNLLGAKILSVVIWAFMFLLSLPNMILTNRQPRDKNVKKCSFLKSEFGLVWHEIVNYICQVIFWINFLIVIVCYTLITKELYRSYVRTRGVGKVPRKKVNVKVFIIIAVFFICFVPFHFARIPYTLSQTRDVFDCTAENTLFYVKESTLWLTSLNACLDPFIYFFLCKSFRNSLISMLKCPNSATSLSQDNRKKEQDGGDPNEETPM

Compound | IC50 [nM]
CCOC(=O)N1CCN(C(=O)[C@H](CCC(=O)O)NC(=O)c2cc(C3CC3)nc(-c3ccccc3)n2)CC1 | 59.5
CCOC(=O)N1CCN(C(=O)[C@H](CCC(=O)O)NC(=O)c2cc(CCCO)nc(-c3ccccc3)n2)CC1 | 218
CCOC(=O)N1CCN(C(=O)[C@H](CCC(=O)O)NC(=O)c2cc(-c3ccncc3)nc(-c3ccccc3)n2)CC1 | 53

test system: Platelet; test: Inhibition of ADP-induced platelet aggregation in human platelet rich plasma assessed as remaining activity at 500 nM by in-vitro light transmission aggregometry assay; format: functional; conditions: not given; call rule not given here
Summary of the method: (§1)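 Light transmission aggregometry in human platelet-rich plasma; compound incubated, aggregation triggered with 3 µM ADP; remaining activity (RA) recorded at a single compound level (1000, 500 or 100 nM).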

Compound | Activity [%]
CCCCc1cc(C(=O)N[C@@H](CCC(=O)O)C(=O)N2CCN(C(=O)OCC)CC2)nc(-c2ccccc2)n1 | >60
CCOC(=O)N1CCN(C(=O)[C@H](CCC(=O)O)NC(=O)c2cc(CCCO)nc(-c3ccccc3)n2)CC1 | <30
CCOC(=O)N1CCN(C(=O)[C@H](CCC(=O)O)NC(=O)c2cc(-c3ccncc3)nc(-c3ccccc3)n2)CC1 | >60

test system: Platelet; test: Inhibition of ADP-induced platelet aggregation in human platelet rich plasma assessed as remaining activity at 1000 nM by in-vitro light transmission aggregometry assay; format: functional; conditions: not given; summary of the method: as §1

Compound | Activity [%]
CCCCc1cc(C(=O)N[C@@H](CCC(=O)O)C(=O)N2CCN(C(=O)OCC)CC2)nc(-c2ccccc2)n1 | >30
CCOC(=O)N1CCN(C(=O)[C@H](CCC(=O)O)NC(=O)c2cc(-c3ccncc3)nc(-c3ccccc3)n2)CC1 | >30

test system: Platelet; test: Inhibition of ADP-induced platelet aggregation in human platelet rich plasma assessed as remaining activity at 100 nM by in-vitro light transmission aggregometry assay; format: functional; conditions: not given; summary of the method: as §1

Compound | Activity [%]
CCOC(=O)N1CCN(C(=O)[C@H](CCC(=O)O)NC(=O)c2cc(CCCO)nc(-c3ccccc3)n2)CC1 | <70

test system: Platelet; test: Inhibition of ADP-induced platelet aggregation in human platelet rich plasma by in-vitro light transmission aggregometry assay; format: functional; conditions: Homo sapiens, Platelet, Plasma
Summary of the method: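 Human platelet-rich plasma incubated with compound, aggregation induced by 3 µM ADP and read by light transmission aggregometry; IC₅₀ derived from concentration–response curve.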

Compound | IC50 [nM]
CCCCc1cc(C(=O)N[C@@H](CCC(=O)O)C(=O)N2CCN(C(=O)OCC)CC2)nc(-c2ccccc2)n1 | 1930
CCOC(=O)N1CCN(C(=O)[C@H](CCC(=O)O)NC(=O)c2cc(C3CC3)nc(-c3ccccc3)n2)CC1 | 3230
CCOC(=O)N1CCN(C(=O)[C@H](CCC(=O)O)NC(=O)c2cc(CCCO)nc(-c3ccccc3)n2)CC1 | 264

test system: not listed separately; test: Potency shift, ratio of IC50 for inhibition of ADP-induced platelet aggregation in human platelet rich plasma to IC50 for displacement of [3H]-2-methyl-thio-adenosine 5'-diphosphate from human recombinant P2Y12 expressed in CHO cell membranes; conditions: not given

Compound | Ratio IC50
CCCCc1cc(C(=O)N[C@@H](CCC(=O)O)C(=O)N2CCN(C(=O)OCC)CC2)nc(-c2ccccc2)n1 | 20
CCOC(=O)N1CCN(C(=O)[C@H](CCC(=O)O)NC(=O)c2cc(C3CC3)nc(-c3ccccc3)n2)CC1 | 54
CCOC(=O)N1CCN(C(=O)[C@H](CCC(=O)O)NC(=O)c2cc(CCCO)nc(-c3ccccc3)n2)CC1 | 1.2

test system: not listed separately; test: Protein binding in human plasma; format: ADME, cell-free; conditions: read-out: PPB (converted)

Compound | fraction unbound
CCCCc1cc(C(=O)N[C@@H](CCC(=O)O)C(=O)N2CCN(C(=O)OCC)CC2)nc(-c2ccccc2)n1 | 0.007
CCOC(=O)N1CCN(C(=O)[C@H](CCC(=O)O)NC(=O)c2cc(C3CC3)nc(-c3ccccc3)n2)CC1 | 0.003
CCOC(=O)N1CCN(C(=O)[C@H](CCC(=O)O)NC(=O)c2cc(CCCO)nc(-c3ccccc3)n2)CC1 | 0.128

test system: not listed separately; test: Solubility in neutral pH; format: physicochemical; conditions: not given

Compound | solubility
CCCCc1cc(C(=O)N[C@@H](CCC(=O)O)C(=O)N2CCN(C(=O)OCC)CC2)nc(-c2ccccc2)n1 | soluble
CCOC(=O)N1CCN(C(=O)[C@H](CCC(=O)O)NC(=O)c2cc(C3CC3)nc(-c3ccccc3)n2)CC1 | soluble
CCOC(=O)N1CCN(C(=O)[C@H](CCC(=O)O)NC(=O)c2cc(CCCO)nc(-c3ccccc3)n2)CC1 | soluble
CCOC(=O)N1CCN(C(=O)[C@H](CCC(=O)O)NC(=O)c2cc(-c3ccncc3)nc(-c3ccccc3)n2)CC1 | soluble

test system: not listed separately; test: Solubility in basic pH; format: physicochemical; conditions: not given

Compound | solubility
CCCCc1cc(C(=O)N[C@@H](CCC(=O)O)C(=O)N2CCN(C(=O)OCC)CC2)nc(-c2ccccc2)n1 | soluble
CCOC(=O)N1CCN(C(=O)[C@H](CCC(=O)O)NC(=O)c2cc(C3CC3)nc(-c3ccccc3)n2)CC1 | soluble
CCOC(=O)N1CCN(C(=O)[C@H](CCC(=O)O)NC(=O)c2cc(CCCO)nc(-c3ccccc3)n2)CC1 | soluble
CCOC(=O)N1CCN(C(=O)[C@H](CCC(=O)O)NC(=O)c2cc(-c3ccncc3)nc(-c3ccccc3)n2)CC1 | soluble

target: T1, Cytochrome P450 3A4 (Homo sapiens, UniProt P08684); test: Inhibition of CYP3A4 in human liver microsomes assessed as reduction in midazolam 1'-hydroxylation; format: ADME; conditions: not given
T1 sequence (P08684 whole entry): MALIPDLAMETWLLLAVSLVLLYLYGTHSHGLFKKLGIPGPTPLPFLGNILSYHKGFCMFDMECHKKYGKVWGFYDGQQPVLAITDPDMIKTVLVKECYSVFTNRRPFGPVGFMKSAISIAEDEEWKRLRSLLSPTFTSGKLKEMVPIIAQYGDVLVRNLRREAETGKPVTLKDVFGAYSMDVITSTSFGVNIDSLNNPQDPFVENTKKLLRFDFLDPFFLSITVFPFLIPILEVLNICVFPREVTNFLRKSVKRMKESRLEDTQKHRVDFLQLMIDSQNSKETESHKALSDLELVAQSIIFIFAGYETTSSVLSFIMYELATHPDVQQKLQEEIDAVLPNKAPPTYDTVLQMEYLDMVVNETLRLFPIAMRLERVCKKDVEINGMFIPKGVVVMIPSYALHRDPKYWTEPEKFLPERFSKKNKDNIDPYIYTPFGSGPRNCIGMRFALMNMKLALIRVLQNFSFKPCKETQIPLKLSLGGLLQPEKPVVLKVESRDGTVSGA

Compound | inhibition (INH)
CCCCc1cc(C(=O)N[C@@H](CCC(=O)O)C(=O)N2CCN(C(=O)OCC)CC2)nc(-c2ccccc2)n1 | Not Active
CCOC(=O)N1CCN(C(=O)[C@H](CCC(=O)O)NC(=O)c2cc(C3CC3)nc(-c3ccccc3)n2)CC1 | Not Active
CCOC(=O)N1CCN(C(=O)[C@H](CCC(=O)O)NC(=O)c2cc(CCCO)nc(-c3ccccc3)n2)CC1 | Not Active
CCOC(=O)N1CCN(C(=O)[C@H](CCC(=O)O)NC(=O)c2cc(-c3ccncc3)nc(-c3ccccc3)n2)CC1 | Not Active

target: T1, Cytochrome P450 3A4; test: Inhibition of CYP3A4 in human liver microsomes assessed as reduction in testosterone 6beta-hydroxylation; format: ADME; conditions: not given

Compound | inhibition (INH)
CCCCc1cc(C(=O)N[C@@H](CCC(=O)O)C(=O)N2CCN(C(=O)OCC)CC2)nc(-c2ccccc2)n1 | Not Active
CCOC(=O)N1CCN(C(=O)[C@H](CCC(=O)O)NC(=O)c2cc(C3CC3)nc(-c3ccccc3)n2)CC1 | Not Active
CCOC(=O)N1CCN(C(=O)[C@H](CCC(=O)O)NC(=O)c2cc(CCCO)nc(-c3ccccc3)n2)CC1 | Not Active
CCOC(=O)N1CCN(C(=O)[C@H](CCC(=O)O)NC(=O)c2cc(-c3ccncc3)nc(-c3ccccc3)n2)CC1 | Not Active

target: Cytochrome P450 2D6 (Homo sapiens, UniProt P10635); test: Inhibition of CYP2D6 in human liver microsomes assessed as reduction in dextromethorphan-O demethylation; format: ADME; conditions: not given
Sequence (P10635 whole entry): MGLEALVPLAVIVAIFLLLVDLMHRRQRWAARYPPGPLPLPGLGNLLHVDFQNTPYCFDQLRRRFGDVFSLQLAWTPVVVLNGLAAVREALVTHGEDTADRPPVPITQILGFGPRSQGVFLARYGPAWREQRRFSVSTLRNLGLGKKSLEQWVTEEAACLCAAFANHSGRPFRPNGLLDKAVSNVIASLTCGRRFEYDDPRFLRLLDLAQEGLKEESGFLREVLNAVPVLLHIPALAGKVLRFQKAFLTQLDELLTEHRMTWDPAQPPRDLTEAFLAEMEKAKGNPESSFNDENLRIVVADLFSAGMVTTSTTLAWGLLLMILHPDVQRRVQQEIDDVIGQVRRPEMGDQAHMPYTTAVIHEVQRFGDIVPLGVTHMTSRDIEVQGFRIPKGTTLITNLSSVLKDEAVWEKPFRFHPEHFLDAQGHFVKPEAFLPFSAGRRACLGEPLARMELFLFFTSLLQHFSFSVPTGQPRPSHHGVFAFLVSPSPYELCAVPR

Compound | inhibition (INH)
CCCCc1cc(C(=O)N[C@@H](CCC(=O)O)C(=O)N2CCN(C(=O)OCC)CC2)nc(-c2ccccc2)n1 | Not Active
CCOC(=O)N1CCN(C(=O)[C@H](CCC(=O)O)NC(=O)c2cc(C3CC3)nc(-c3ccccc3)n2)CC1 | Not Active
CCOC(=O)N1CCN(C(=O)[C@H](CCC(=O)O)NC(=O)c2cc(CCCO)nc(-c3ccccc3)n2)CC1 | Not Active
CCOC(=O)N1CCN(C(=O)[C@H](CCC(=O)O)NC(=O)c2cc(-c3ccncc3)nc(-c3ccccc3)n2)CC1 | Not Active

target: Cytochrome P450 2C9 (Homo sapiens, UniProt P11712); test: Inhibition of CYP2C9 in human liver microsomes assessed as reduction in diclofenac 4'-hydroxylation; format: ADME; conditions: not given
Sequence (P11712 whole entry): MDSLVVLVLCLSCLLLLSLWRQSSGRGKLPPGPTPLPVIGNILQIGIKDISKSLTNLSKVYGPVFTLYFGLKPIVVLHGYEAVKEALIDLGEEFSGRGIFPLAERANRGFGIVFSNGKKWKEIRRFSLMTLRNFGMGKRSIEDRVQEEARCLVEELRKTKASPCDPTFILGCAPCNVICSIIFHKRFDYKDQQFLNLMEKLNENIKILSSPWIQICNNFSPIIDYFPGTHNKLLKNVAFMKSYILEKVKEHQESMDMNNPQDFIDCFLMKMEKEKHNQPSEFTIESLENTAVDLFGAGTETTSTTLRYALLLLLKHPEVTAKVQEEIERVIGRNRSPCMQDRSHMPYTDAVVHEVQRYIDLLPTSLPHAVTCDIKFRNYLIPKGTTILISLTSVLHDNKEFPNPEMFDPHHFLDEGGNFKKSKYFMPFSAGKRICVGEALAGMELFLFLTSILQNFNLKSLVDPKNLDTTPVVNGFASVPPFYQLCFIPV

Compound | inhibition (INH)
CCCCc1cc(C(=O)N[C@@H](CCC(=O)O)C(=O)N2CCN(C(=O)OCC)CC2)nc(-c2ccccc2)n1 | Not Active
CCOC(=O)N1CCN(C(=O)[C@H](CCC(=O)O)NC(=O)c2cc(C3CC3)nc(-c3ccccc3)n2)CC1 | Not Active
CCOC(=O)N1CCN(C(=O)[C@H](CCC(=O)O)NC(=O)c2cc(CCCO)nc(-c3ccccc3)n2)CC1 | Not Active
CCOC(=O)N1CCN(C(=O)[C@H](CCC(=O)O)NC(=O)c2cc(-c3ccncc3)nc(-c3ccccc3)n2)CC1 | Not Active

test system: Liver microsome; test: Metabolic stability assay in human liver microsomes assessed as parent drug disappearance at 1 uM after 20 mins by HPLC and mass spectrometry method; format: ADME; conditions: not given

Compound | Stability
CCCCc1cc(C(=O)N[C@@H](CCC(=O)O)C(=O)N2CCN(C(=O)OCC)CC2)nc(-c2ccccc2)n1 | Stable
CCOC(=O)N1CCN(C(=O)[C@H](CCC(=O)O)NC(=O)c2cc(C3CC3)nc(-c3ccccc3)n2)CC1 | Stable
CCOC(=O)N1CCN(C(=O)[C@H](CCC(=O)O)NC(=O)c2cc(CCCO)nc(-c3ccccc3)n2)CC1 | Stable
CCOC(=O)N1CCN(C(=O)[C@H](CCC(=O)O)NC(=O)c2cc(-c3ccncc3)nc(-c3ccccc3)n2)CC1 | Stable

test system: Liver microsome; test: Metabolic stability assay in rat liver microsomes assessed as parent drug disappearance at 1 uM after 20 mins by HPLC and mass spectrometry method; format: ADME; conditions: not given

Compound | Stability
CCCCc1cc(C(=O)N[C@@H](CCC(=O)O)C(=O)N2CCN(C(=O)OCC)CC2)nc(-c2ccccc2)n1 | Stable
CCOC(=O)N1CCN(C(=O)[C@H](CCC(=O)O)NC(=O)c2cc(C3CC3)nc(-c3ccccc3)n2)CC1 | Stable
CCOC(=O)N1CCN(C(=O)[C@H](CCC(=O)O)NC(=O)c2cc(CCCO)nc(-c3ccccc3)n2)CC1 | Stable
CCOC(=O)N1CCN(C(=O)[C@H](CCC(=O)O)NC(=O)c2cc(-c3ccncc3)nc(-c3ccccc3)n2)CC1 | Stable

target: Voltage-gated inwardly rectifying potassium channel KCNH2 (Homo sapiens, UniProt Q12809); test: Inhibition of human ERG expressed in HEK cells by patch-clamp assay; format: cell-based; conditions: hek293
Sequence (Q12809 whole entry): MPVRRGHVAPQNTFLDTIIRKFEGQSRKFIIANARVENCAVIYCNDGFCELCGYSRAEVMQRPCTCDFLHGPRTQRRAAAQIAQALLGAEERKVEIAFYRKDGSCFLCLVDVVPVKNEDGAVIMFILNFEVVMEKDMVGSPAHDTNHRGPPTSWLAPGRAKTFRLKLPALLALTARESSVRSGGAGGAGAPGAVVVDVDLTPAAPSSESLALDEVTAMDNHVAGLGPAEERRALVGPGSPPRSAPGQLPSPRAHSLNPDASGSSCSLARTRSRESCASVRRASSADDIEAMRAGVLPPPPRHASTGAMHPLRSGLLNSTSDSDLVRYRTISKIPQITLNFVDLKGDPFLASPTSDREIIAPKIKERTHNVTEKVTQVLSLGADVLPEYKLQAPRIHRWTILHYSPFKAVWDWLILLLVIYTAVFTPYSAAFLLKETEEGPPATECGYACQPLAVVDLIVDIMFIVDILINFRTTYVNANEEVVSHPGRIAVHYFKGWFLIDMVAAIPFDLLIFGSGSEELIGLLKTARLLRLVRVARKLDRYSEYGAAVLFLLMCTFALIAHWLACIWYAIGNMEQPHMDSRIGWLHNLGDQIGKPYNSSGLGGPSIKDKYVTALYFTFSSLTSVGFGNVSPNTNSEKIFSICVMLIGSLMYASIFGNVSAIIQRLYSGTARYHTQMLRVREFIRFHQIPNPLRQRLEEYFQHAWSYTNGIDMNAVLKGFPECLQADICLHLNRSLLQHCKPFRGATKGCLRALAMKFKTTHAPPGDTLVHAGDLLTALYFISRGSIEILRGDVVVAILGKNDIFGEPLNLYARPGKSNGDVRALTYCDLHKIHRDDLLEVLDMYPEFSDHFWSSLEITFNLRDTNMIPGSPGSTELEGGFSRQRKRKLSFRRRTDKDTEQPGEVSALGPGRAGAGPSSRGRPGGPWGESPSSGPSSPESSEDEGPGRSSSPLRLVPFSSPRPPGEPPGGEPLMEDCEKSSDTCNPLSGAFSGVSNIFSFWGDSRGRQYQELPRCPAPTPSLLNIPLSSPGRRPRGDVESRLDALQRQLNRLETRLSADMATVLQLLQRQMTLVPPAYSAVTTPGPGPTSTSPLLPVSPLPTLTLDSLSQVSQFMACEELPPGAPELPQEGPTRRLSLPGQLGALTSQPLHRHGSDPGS

Compound | inhibition (INH)
CCCCc1cc(C(=O)N[C@@H](CCC(=O)O)C(=O)N2CCN(C(=O)OCC)CC2)nc(-c2ccccc2)n1 | Not Active
CCOC(=O)N1CCN(C(=O)[C@H](CCC(=O)O)NC(=O)c2cc(C3CC3)nc(-c3ccccc3)n2)CC1 | Not Active
CCOC(=O)N1CCN(C(=O)[C@H](CCC(=O)O)NC(=O)c2cc(CCCO)nc(-c3ccccc3)n2)CC1 | Not Active
CCOC(=O)N1CCN(C(=O)[C@H](CCC(=O)O)NC(=O)c2cc(-c3ccncc3)nc(-c3ccccc3)n2)CC1 | Not Active
